Laboratory results as given in ChEMBL document CHEMBL3232837, “Synthesis and evaluation of new Hsp90 inhibitors based on a 1,4,5-trisubstituted 1,2,3-triazole scaffold” (J Med Chem, 2014).
Active and inactive are the calls of the source. No cut-off for these calls is given here.

Columns and labels:
Mus musculus [1] = test: Toxicity in CD-1 nude mouse xenografted with human A431 cells overexpressing EGFR assessed as body weight loss at 8 mg/kg, ip administered as q4d/week for 2 weeks starting 3 days after tumor injection measured on day 5 post last dose relative to vehicle-treated control; assay type: organism-based, A-431; set-up: dose 8 mg/kg, route intraperitoneal; conditions: in vivo
Procedure, shortened: (§1)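 Female athymic nude mice carrying s.c. xenografts, dosed i.p. (mg/10 mL/kg per administration) starting 3 days after tumor injection. BWL% = 100 − (mean BW day x/mean BW day 1 × 100), day 1 being the first treatment day. Maximum BWL% recorded. Lethal toxicity counted as deaths before the first control death.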

Mus musculus [2] = test: (§2) In vivo inhibition of HSP90 in human GTL16 cells overexpressing c-Met xenografted in CD-1 nude mouse assessed as downregulation of CDK4 protein expression at 8 mg/kg, ip administered as q4d/week for 2 weeks starting 3 days after tumor injection measured at 6 hrs post last dose by Western blot analysis; assay type: functional, organism-based; set-up: dose 8 mg/kg
Procedure, shortened: (§3)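 Nude-mouse s.c. xenografts given i.p. compound from day 3. Tumors excised 2 h (A431) or 6 h (GTL-16) after last dose and homogenized in tissue protein extraction reagent with 10 µg/ml protease inhibitor cocktail. Whole lysates analysed by Western blot with actin as loading control; two tumor samples per group shown.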

A-431 = test: Antitumor activity against human A431 cells overexpressing EGFR xenografted in CD-1 nude mouse assessed as tumor growth inhibition at 8 mg/kg, ip administered as q4d/week for 2 weeks starting 3 days after tumor injection measured on day 5 post last dose relative to vehicle-treated control; assay type: functional; conditions: A-431, ip, route intraperitoneal, read-out: TGI
Procedure, shortened: (§4)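 Female athymic nude mice, 5-6 weeks old, inoculated s.c. in right flank with 5 × 10^6 exponentially growing tumor cells. Intraperitoneal dosing in 10 mL/kg, starting 3 days post-implant. Tumor volume = d²·D/2 from calipered shortest and longest diameters, measured biweekly. TVI% = 100 − (mean TV treated/mean TV control × 100), scored 5 days after last dose. Mann-Whitney test vs vehicle group; 8 mice per group.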

[3] = molecular target: Heat shock protein HSP 90-beta (Homo sapiens) (UniProt P08238); test: Inhibition of HSP90 in human A431 cells overexpressing EGFR assessed as downregulation of EGFR protein expression after 24 hrs by Western blot analysis; assay type: cell-based; conditions: A-431
Procedure, shortened: (§5)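 A431 cells treated 24 h after seeding for 24 h over a concentration range; 17-DMAG 0.2 µM as reference. Cells lysed in RIPA buffer with protease and phosphatase inhibitors, protein measured by Bradford. Equal protein run on SDS-PAGE and blotted to nitrocellulose, then probed for EGFR, Cdk4, Akt, Hsp70 and actin. ECL detection; densitometry normalized to β-actin. Run at least twice.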

[4] = molecular target: Heat shock protein HSP 90-alpha (Homo sapiens, UniProt P07900); test: Displacement of GM-FITC from full-length recombinant human Hsp90-alpha after 4 hrs by fluorescence polarization assay
Mus musculus [5] = test: Toxicity in CD-1 nude mouse xenografted with human GTL16 cells overexpressing c-Met assessed as mortality at 5 mg/kg, ip administered as q4d/week for 2 weeks starting 3 days after tumor injection measured on day 5 post last dose relative to vehicle-treated control; assay type: organism-based; set-up: dose 5 mg/kg, route intraperitoneal; conditions: in vivo
Procedure, shortened: (§6)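 S.c. right-flank xenografts, 5 × 10^6 cells, in female athymic nude mice 5-6 weeks old. Intraperitoneal dosing in 10 mL/kg from day 3 post-implant. Lethal toxicity counted as deaths in treated mice occurring before the first control mouse died, reported as dead/treated (8 per group). Body weight loss was also tracked from the first treatment day.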

Mus musculus [6] = test: In vivo inhibition of HSP90 in human GTL16 cells overexpressing c-Met xenografted in CD-1 nude mouse assessed as induction of HSP70 protein expression at 8 mg/kg, ip administered as q4d/week for 2 weeks starting 3 days after tumor injection measured at 6 hrs post last dose by Western blot analysis; assay type: functional, organism-based; set-up: dose 8 mg/kg; procedure, shortened: as §3
Mus musculus [7] = test: Toxicity in CD-1 nude mouse xenografted with human A431 cells overexpressing EGFR assessed as mortality at 8 mg/kg, ip administered as q4d/week for 2 weeks starting 3 days after tumor injection measured on day 5 post last dose relative to vehicle-treated control; assay type: organism-based, A-431; set-up: dose 8 mg/kg, route intraperitoneal; conditions: in vivo; procedure, shortened: as §6
NCI-H460 = test: Cytotoxicity against human NCI-H460 cells assessed as growth inhibition after 72 hrs by SRB assay; assay type: functional, cell-based; conditions: NCI-H460, 72 h
Procedure, shortened: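 NCI-H460 cells grown in RPMI-1640 with 10% heat-inactivated FBS, seeded at about 10% confluence and allowed 24 h recovery. Exposed to graded drug concentrations or solvent for 72 h. Surviving fraction measured by sulforhodamine B. IC50 is the concentration giving a 50% drop in cell number vs vehicle, from dose-response curve fitting; mean of n=4 with SD.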

Mus musculus [8] = test: In vivo inhibition of HSP90 in human A431 cells overexpressing EGFR xenografted in CD-1 nude mouse assessed as downregulation of AKT protein expression at 8 mg/kg, ip administered as q4d/week for 2 weeks starting 3 days after tumor injection measured at 2 hrs post last dose by Western blot analysis; assay type: functional, organism-based; set-up: dose 8 mg/kg; conditions: A-431; procedure, shortened: as §3
Mus musculus [9] = test: Toxicity in CD-1 nude mouse xenografted with human GTL16 cells overexpressing c-Met assessed as body weight loss at 5 mg/kg, ip administered as q4d/week for 2 weeks starting 3 days after tumor injection measured on day 5 post last dose relative to vehicle-treated control; assay type: organism-based; set-up: dose 5 mg/kg, route intraperitoneal; conditions: in vivo; procedure, shortened: as §1
Mus musculus [10] = test: as §2, with “AKT” for “CDK4”; assay type: functional, organism-based; set-up: dose 8 mg/kg; procedure, shortened: as §3
Mus musculus [11] = test: In vivo inhibition of HSP90 in human A431 cells overexpressing EGFR xenografted in CD-1 nude mouse assessed as downregulation of EGFR protein expression at 8 mg/kg, ip administered as q4d/week for 2 weeks starting 3 days after tumor injection measured at 2 hrs post last dose by Western blot analysis; assay type: functional, organism-based; set-up: dose 8 mg/kg; conditions: A-431; procedure, shortened: as §3
[12] = molecular target: Heat shock protein HSP 90-beta (Homo sapiens) (UniProt P08238); test: Inhibition of HSP90 in human A431 cells overexpressing EGFR assessed as induction of HSP70 protein expression after 24 hrs by Western blot analysis; assay type: cell-based; conditions: A-431; procedure, shortened: as §5
Mus musculus [13] = test: as §2, with “c-Met” for “CDK4”; assay type: functional, organism-based; set-up: dose 8 mg/kg; procedure, shortened: as §3
[14] = molecular target: Heat shock protein HSP 90-beta (Homo sapiens) (UniProt P08238); test: Inhibition of HSP90 in human A431 cells overexpressing EGFR assessed as downregulation of AKT protein expression after 24 hrs by Western blot analysis; assay type: cell-based; conditions: A-431; procedure, shortened: as §5
[15] = molecular target: Heat shock protein HSP 90-beta (Homo sapiens) (UniProt P08238); test: Inhibition of HSP90 in human A431 cells overexpressing EGFR assessed as downregulation of CDK4 protein expression after 24 hrs by Western blot analysis; assay type: cell-based; conditions: A-431; procedure, shortened: as §5
[16] = Antitumor activity against human GTL16 cells overexpressing c-Met xenografted in CD-1 nude mouse assessed as tumor growth inhibition at 5 mg/kg, ip administered as q4d/week for 2 weeks starting 3 days after tumor injection measured on day 5 post last dose relative to vehicle-treated control; assay type: functional; conditions: GTL 16, ip, route intraperitoneal, read-out: TGI; procedure, shortened: as §4
Mus musculus [17] = test: In vivo inhibition of HSP90 in human A431 cells overexpressing EGFR xenografted in CD-1 nude mouse assessed as induction of HSP70 protein expression at 8 mg/kg, ip administered as q4d/week for 2 weeks starting 3 days after tumor injection measured at 2 hrs post last dose by Western blot analysis; assay type: functional, organism-based; set-up: dose 8 mg/kg; conditions: A-431; procedure, shortened: as §3
Mus musculus [18] = test: In vivo inhibition of HSP90 in human A431 cells overexpressing EGFR xenografted in CD-1 nude mouse assessed as downregulation of CDK4 protein expression at 8 mg/kg, ip administered as q4d/week for 2 weeks starting 3 days after tumor injection measured at 2 hrs post last dose by Western blot analysis; assay type: functional, organism-based; set-up: dose 8 mg/kg; conditions: A-431; procedure, shortened: as §3

Heat shock protein HSP 90-beta (Homo sapiens), sequence (P08238 whole entry): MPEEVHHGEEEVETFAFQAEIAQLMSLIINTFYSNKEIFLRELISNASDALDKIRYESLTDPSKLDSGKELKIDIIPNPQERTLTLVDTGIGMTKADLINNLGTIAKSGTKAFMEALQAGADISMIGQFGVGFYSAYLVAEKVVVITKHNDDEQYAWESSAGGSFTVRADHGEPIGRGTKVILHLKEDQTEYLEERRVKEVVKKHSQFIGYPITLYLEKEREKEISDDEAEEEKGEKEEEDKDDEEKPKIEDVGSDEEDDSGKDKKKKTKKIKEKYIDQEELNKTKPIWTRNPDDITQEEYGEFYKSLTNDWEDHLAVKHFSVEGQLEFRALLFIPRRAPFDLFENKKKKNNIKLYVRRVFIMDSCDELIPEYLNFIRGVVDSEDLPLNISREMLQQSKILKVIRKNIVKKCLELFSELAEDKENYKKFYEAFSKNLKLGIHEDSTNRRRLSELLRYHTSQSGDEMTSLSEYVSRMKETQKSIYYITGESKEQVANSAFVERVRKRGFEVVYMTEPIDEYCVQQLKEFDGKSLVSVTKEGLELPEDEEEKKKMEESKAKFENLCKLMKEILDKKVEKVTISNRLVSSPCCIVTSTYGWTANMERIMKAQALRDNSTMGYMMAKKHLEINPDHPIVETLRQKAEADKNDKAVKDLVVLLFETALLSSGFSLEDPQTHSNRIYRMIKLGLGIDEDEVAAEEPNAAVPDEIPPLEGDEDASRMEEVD

CCNC(=O)c1nnn(-c2cc(C(C)C)c(O)cc2O)c1-c1ccc(CN2CCCC(O)C2)cc1 (stereo not given)
Imax (Mus musculus [1]): 7% | inhibition (Mus musculus [2]): Active | inhibition in vivo at 8 mg/kg (A-431): 45% | inhibition [3]: Dose-dependent effect | IC50 [4]: 23 nM | Activity (Mus musculus [5]): Non-toxic | inhibition (Mus musculus [6]): Active | Activity (Mus musculus [7]): Non-toxic | IC50 (NCI-H460): 62 nM | inhibition (Mus musculus [8]): Active | Imax (Mus musculus [9]): 17% | inhibition (Mus musculus [10]): Active | inhibition (Mus musculus [11]): Active | inhibition [12]: Dose-dependent effect | inhibition (Mus musculus [13]): Active | inhibition [14]: Dose-dependent effect | inhibition [15]: Dose-dependent effect | inhibition in vivo at 5 mg/kg [16]: 42% | inhibition (Mus musculus [17]): Active | inhibition (Mus musculus [18]): Active
